In ChEMBL document CHEMBL1138301, “N-(2-Amino-phenyl)-4-(heteroarylmethyl)-benzamides as new histone deacetylase inhibitors” (Bioorg Med Chem Lett, 2007):
Calls of active or inactive are those of the source. No cut-off for these calls is given here.

Legend:
Histone deacetylase 1 = Histone deacetylase 1 (Homo sapiens, UniProt Q13547); test: Inhibition of human recombinant HDAC1 expressed in insect Sf9 cells
How it was run: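 FLAG-tagged recombinant HDAC1 expressed in Sf9 cells, purified by anti-FLAG affinity resin and size-exclusion chromatography. Substrate BocLys(acetyl)AMC. Deacetylated product detected fluorometrically after trypsin release of AMC (excitation 360 nm). IC50 determined.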

HCT-116 [1] = test: Antiproliferative activity against human HCT116 cells by MTT assay; assay type: functional, cell-based
How it was run: (§1)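 MTT read-out of cell proliferation/cytotoxicity in human colon cancer HCT116 cells and in normal human mammary epithelial cells (HMEC); IC50 derived.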

HMEC = test: Antiproliferative activity against human HMEC cells by MTT assay; assay type: cell-based; how it was run: as §1
T-24 [2] = test: Induction of histone H4 acetylation in human T24 cells after 16 hrs by immunoblot relative to MS-275; assay type: functional, cell-based; conditions: T-24, 16 h
How it was run: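 T24 cells exposed to 0, 1, 5 and 25 µM for 16 h, then harvested. Histones acid-extracted, run on SDS–PAGE and immunoblotted with antibodies to H4 and to acetylated H4. Relative effective concentration expressed against MS-275 at 1 µM.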

T-24 [3] = test: Induction of p21WAF1/Cip1 expression in human T24 cells […] after 16 hrs by Western blot analysis relative to MS-275; assay type: functional, cell-based; conditions: T-24, 16 h
How it was run: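 T24 cells exposed to 0, 1, 5 and 25 µM or DMSO alone for 16 h. Whole-cell lysates analysed by Western blot with p21WAF1/Cip1 antibody. Relative effective concentration expressed against MS-275 at 1 µM.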

HCT-116 [4] = test: Apoptosis in human HCT116 cells; assay type: functional, cell-based
HCT-116 [5] = test: Cell cycle arrest in HCT116 cells by accumulation at G2/M phase; assay type: functional, cell-based; conditions: Homo sapiens
[6] = Oral bioavailability in Sprague-Dawley rat at 5.0 mg/kg, po; assay type: ADME, organism-based; conditions: in vivo
How it was run: (§2)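 Pharmacokinetics with single dosing at 2.5 mg/kg iv or 5.0 mg/kg po. Vehicles were acidified saline or acidified saline/PEG400. Half-life and oral availability were determined.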

[7] = Half life in Sprague-Dawley rat at 2.5 mg/kg, iv; assay type: ADME, organism-based; parameters: dose 2.5 mg/kg, route intravenous; conditions: in vivo; how it was run: as §2
HCT-116 [8] = test: Antitumor activity against HCT116 xenografted nude mouse assessed as tumor growth inhibition at 20 mg/kg, ip after 14 days; assay type: functional, Homo sapiens; conditions: HCT-116, ip, 336 h, route intraperitoneal
How it was run: (§3)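 Human tumour xenografts (A549 non-small cell lung, DU145 prostate, HCT116 colon) grown in nude mice, 6 animals per group. Dosing once daily for 14 days, intraperitoneal or oral. Read-out is % tumour growth inhibition versus vehicle-treated control animals.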

HCT-116 [9] = test: Antitumor activity against HCT116 xenografted nude mouse assessed as tumor growth inhibition at 40 mg/kg, ip after 14 days; assay type: functional, Homo sapiens; conditions: HCT-116, ip, 336 h, route intraperitoneal; how it was run: as §3
DU-145 = test: Antitumor activity against DU145 xenografted nude mouse assessed as tumor growth inhibition at 80 mg/kg, po after 14 days; assay type: functional, Homo sapiens; conditions: DU-145, 336 h; how it was run: as §3
A549 = test: Antitumor activity against A549 xenografted nude mouse assessed as tumor growth inhibition at 80 mg/kg, po after 14 days; assay type: functional, Homo sapiens; conditions: A549, 336 h; how it was run: as §3

Histone deacetylase 1, sequence (Q13547 whole entry): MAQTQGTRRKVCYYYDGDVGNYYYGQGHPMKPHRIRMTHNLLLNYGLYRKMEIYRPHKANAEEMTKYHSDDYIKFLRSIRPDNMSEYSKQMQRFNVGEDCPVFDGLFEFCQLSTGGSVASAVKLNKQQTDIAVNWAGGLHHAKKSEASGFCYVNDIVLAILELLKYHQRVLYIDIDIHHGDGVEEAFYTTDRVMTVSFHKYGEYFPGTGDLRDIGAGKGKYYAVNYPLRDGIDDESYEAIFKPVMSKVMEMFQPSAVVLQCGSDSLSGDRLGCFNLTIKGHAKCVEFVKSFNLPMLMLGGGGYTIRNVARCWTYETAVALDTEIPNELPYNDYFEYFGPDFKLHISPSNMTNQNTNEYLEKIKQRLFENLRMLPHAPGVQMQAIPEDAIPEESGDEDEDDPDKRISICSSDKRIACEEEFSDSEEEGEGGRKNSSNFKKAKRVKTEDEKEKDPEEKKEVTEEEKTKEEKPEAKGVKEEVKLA

Nc1ccccc1NC(=O)c1ccc(CC2COc3ccccc3C2)cc1 (configuration not stated)
IC50 (Histone deacetylase 1): 1 µM | IC50 (HCT-116 [1]): 2 µM | IC50 (HMEC): 23 µM | EC50 (T-24 [2]): 3 µM | EC50 (T-24 [3]): 3 µM | Activity (HCT-116 [4]): Active | Activity (HCT-116 [5]): Active

CCn1c(=O)n(Cc2ccc(C(=O)Nc3ccccc3N)cc2)c(=O)c2sccc21
bioavailability [6]: 64% | half-life [7]: 1.2 h | IC50 (Histone deacetylase 1): 0.3 µM | IC50 (HCT-116 [1]): 0.8 µM | IC50 (HMEC): > 50 µM | EC50 (T-24 [2]): 1 µM | EC50 (T-24 [3]): 3 µM | Activity (HCT-116 [4]): Active | Activity (HCT-116 [5]): Active

CN(C)CCn1c(=O)n(Cc2ccc(C(=O)Nc3ccccc3N)cc2)c(=O)c2ccccc21
bioavailability [6]: 38% | half-life [7]: 2.1 h | IC50 (Histone deacetylase 1): 0.3 µM | IC50 (HCT-116 [1]): 1 µM | IC50 (HMEC): > 25 µM | EC50 (T-24 [2]): 1 µM | EC50 (T-24 [3]): 1 µM | Activity (HCT-116 [4]): Active | Activity (HCT-116 [5]): Active

Cn1c(=O)n(Cc2ccc(C(=O)Nc3ccccc3N)cc2)c(=O)c2ccccc21
IC50 (Histone deacetylase 1): 0.1 µM | IC50 (HCT-116 [1]): 0.7 µM | IC50 (HMEC): > 42 µM | EC50 (T-24 [2]): 1 µM | EC50 (T-24 [3]): 1 µM | Activity (HCT-116 [4]): Active | Activity (HCT-116 [5]): Active

Nc1ccccc1NC(=O)c1ccc(CN2C(=O)c3ccccc3C2=O)cc1
IC50 (Histone deacetylase 1): 0.2 µM | IC50 (HCT-116 [1]): 5 µM | IC50 (HMEC): > 50 µM | EC50 (T-24 [2]): 5 µM | EC50 (T-24 [3]): 3 µM | Activity (HCT-116 [4]): Active | Activity (HCT-116 [5]): Active

Nc1ccccc1NC(=O)c1ccc(CC2Cc3ccccc3C2=O)cc1 (configuration not stated)
IC50 (Histone deacetylase 1): 0.1 µM | IC50 (HCT-116 [1]): 0.6 µM | IC50 (HMEC): 8 µM | EC50 (T-24 [2]): < 1 µM | EC50 (T-24 [3]): 2 µM | Activity (HCT-116 [4]): Active | Activity (HCT-116 [5]): Active

Nc1ccccc1NC(=O)c1ccc(Cn2nnc3ccccc3c2=O)cc1
IC50 (Histone deacetylase 1): 0.2 µM | IC50 (HCT-116 [1]): 0.6 µM | IC50 (HMEC): 17 µM | EC50 (T-24 [2]): 1 µM | EC50 (T-24 [3]): 1 µM | Activity (HCT-116 [4]): Active | Activity (HCT-116 [5]): Active

Nc1ccccc1NC(=O)c1ccc(Cn2c(=O)oc3ccccc3c2=O)cc1
IC50 (Histone deacetylase 1): 0.1 µM | IC50 (HCT-116 [1]): 0.3 µM | IC50 (HMEC): 21 µM | EC50 (T-24 [2]): 1 µM | EC50 (T-24 [3]): 2 µM | Activity (HCT-116 [4]): Active | Activity (HCT-116 [5]): Active

Cc1nc2ccccc2c(=O)n1Cc1ccc(C(=O)Nc2ccccc2N)cc1
bioavailability [6]: 16% | half-life [7]: 0.9 h | IC50 (Histone deacetylase 1): 0.08 µM | IC50 (HCT-116 [1]): 0.6 µM | IC50 (HMEC): > 50 µM | EC50 (T-24 [2]): 1 µM | EC50 (T-24 [3]): 2 µM | Activity (HCT-116 [4]): Active | Activity (HCT-116 [5]): Active

CCn1c(=O)n(Cc2ccc(C(=O)Nc3ccccc3N)cc2)c(=O)c2ccccc21
IC50 (Histone deacetylase 1): 0.2 µM | IC50 (HCT-116 [1]): 0.4 µM | IC50 (HMEC): 25 µM | EC50 (T-24 [2]): 1 µM | EC50 (T-24 [3]): 0.6 µM | Activity (HCT-116 [4]): Active | Activity (HCT-116 [5]): Active

Nc1ccccc1NC(=O)c1ccc(Cn2cnc3ccccc3c2=O)cc1
IC50 (Histone deacetylase 1): 0.1 µM | IC50 (HCT-116 [1]): 0.4 µM | IC50 (HMEC): 28 µM | EC50 (T-24 [2]): < 1 µM | EC50 (T-24 [3]): 1 µM | Activity (HCT-116 [4]): Active | Activity (HCT-116 [5]): Active

Nc1ccccc1NC(=O)c1ccc(Cn2c(=O)[nH]c3ccccc3c2=O)cc1
IC50 (Histone deacetylase 1): 0.06 µM | IC50 (HCT-116 [1]): 0.8 µM | IC50 (HMEC): 18 µM | EC50 (T-24 [2]): 1 µM | EC50 (T-24 [3]): 2 µM | Activity (HCT-116 [4]): Active | Activity (HCT-116 [5]): Active | inhibition in vivo at 20 mg/kg (HCT-116 [8]): 51% | inhibition in vivo at 40 mg/kg (HCT-116 [9]): 59%

Nc1ccccc1NC(=O)c1ccc(Cn2c(=O)[nH]c3ccsc3c2=O)cc1
inhibition in vivo at 80 mg/kg (DU-145): 67% | bioavailability [6]: 47% | half-life [7]: 1.3 h | IC50 (Histone deacetylase 1): 0.06 µM | IC50 (HCT-116 [1]): 0.4 µM | IC50 (HMEC): 29 µM | EC50 (T-24 [2]): 1 µM | EC50 (T-24 [3]): 1 µM | Activity (HCT-116 [4]): Active | Activity (HCT-116 [5]): Active | inhibition in vivo at 40 mg/kg (HCT-116 [9]): 61% | inhibition in vivo at 80 mg/kg (A549): 55%

Nc1ccccc1NC(=O)c1ccc(CN2Cc3ccccc3C2=O)cc1
bioavailability [6]: 34% | half-life [7]: 0.6 h | IC50 (Histone deacetylase 1): 0.1 µM | IC50 (HCT-116 [1]): 0.5 µM | IC50 (HMEC): 37 µM | EC50 (T-24 [2]): 1 µM | EC50 (T-24 [3]): 2 µM | Activity (HCT-116 [4]): Active | Activity (HCT-116 [5]): Active

Nc1ccccc1NC(=O)c1ccc(Cc2coc3ccccc3c2=O)cc1
IC50 (Histone deacetylase 1): 0.03 µM | IC50 (HCT-116 [1]): 0.3 µM | IC50 (HMEC): 9 µM | EC50 (T-24 [2]): 1 µM | EC50 (T-24 [3]): 1 µM | Activity (HCT-116 [4]): Active | Activity (HCT-116 [5]): Active

COc1ccc(Cn2c(=O)n(Cc3ccc(C(=O)Nc4ccccc4N)cc3)c(=O)c3ccccc32)cc1
IC50 (Histone deacetylase 1): 0.1 µM | IC50 (HCT-116 [1]): 0.8 µM | IC50 (HMEC): > 25 µM | EC50 (T-24 [2]): 1 µM | EC50 (T-24 [3]): 3 µM | Activity (HCT-116 [4]): Active | Activity (HCT-116 [5]): Active

Nc1ccccc1NC(=O)c1ccc(Cn2c(=O)c3ccccc3n(CCN3CCOCC3)c2=O)cc1
IC50 (Histone deacetylase 1): 0.4 µM | IC50 (HCT-116 [1]): 1 µM | IC50 (HMEC): > 25 µM | EC50 (T-24 [2]): 3 µM | EC50 (T-24 [3]): 5 µM | Activity (HCT-116 [4]): Active | Activity (HCT-116 [5]): Active

Nc1ccccc1NC(=O)c1ccc(CC2COc3ccccc3C2=O)cc1 (configuration not stated)
IC50 (Histone deacetylase 1): 0.09 µM | IC50 (HCT-116 [1]): 0.9 µM | IC50 (HMEC): 6 µM | EC50 (T-24 [2]): 2 µM | EC50 (T-24 [3]): 1 µM | Activity (HCT-116 [4]): Active | Activity (HCT-116 [5]): Active

Nc1ccccc1NC(=O)c1ccc(Cn2cnc3ccsc3c2=O)cc1
inhibition in vivo at 80 mg/kg (DU-145): 45% | bioavailability [6]: 47% | half-life [7]: 1.4 h | IC50 (Histone deacetylase 1): 0.2 µM | IC50 (HCT-116 [1]): 0.7 µM | IC50 (HMEC): > 50 µM | EC50 (T-24 [2]): 1 µM | EC50 (T-24 [3]): 1 µM | Activity (HCT-116 [4]): Active | Activity (HCT-116 [5]): Active | inhibition in vivo at 80 mg/kg (A549): 42%
